Three molecules from publication PMC7982424 (Acta Pharmaceutica Sinica. B, 2020) can be followed below.

One data set deals with HIV-1NL4-3. The data set can be described thus: Anti-HIV-1 assay in TZM-GFP cells. It is filed as cell-based. The note with it: for inhibition at 2 µM: Human immunodeficiency virus 1, read-out: Inhibition at 2 μmol/L; for inhibition at 20 µM: Human immunodeficiency virus 1, read-out: Inhibition at 20 μmol/L. The essentials:
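TZM-GFP cells seeded at 1 × 10^4 per well; after 24 h, medium replaced with test compound at 20 μmol/L, with actives retested at 2 μmol/L. HIV-1NL4-3 (HEK 293FT-transfection stock, MT2-propagated, PEG-concentrated) added at MOI 1 24 h later. After 48 h, GFP-positive cells counted by imaging; inhibition relative to DMSO controls. Duplicates, at least two independent experiments.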

Data set [1] in a line: Microsomal stability assay, mouse liver microsomes. It is filed as in vitro ADME. The note with it: mouse, pH 7.4. On the technique in general: Liver microsomes are a subcellular fraction often used to study metabolism.
The nature of data set [2]: Microsomal stability assay, human liver microsomes. It is filed as in vitro ADME. The note with it: human, pH 7.4.
The next data set can be described thus: Cytotoxicity assay. It is filed as cell-based. The note with it: human, TZM-GFP cells. The gist of the method:
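TZM-GFP cells were plated at 1 × 10^4 cells per well and exposed continuously to increasing concentrations of test compound for 72 h. Viable cells were counted by XTT. CC50 came from a log(inhibitor) vs normalized response, variable-slope fit for each independent assay, then averaged. Runs were in duplicate across at least two independent experiments; mean ± SD.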

The half-life is the time needed for the level to fall by half in the phase considered. A higher half-life goes with slow loss. As a reminder, the CC50 is the concentration giving 50% cytotoxicity. Turning to `Cc1cn(CC(=O)N[C@@H](Cc2ccccc2)C(=O)N(C)c2ccc(Cl)cc2)c(=O)[nH]c1=O` [Compound 10, (S)-N-(4-Chlorophenyl)-N-methyl-2-(2-(5-methyl-2,4-dioxo-3,4-dihydropyrimidin-1(2H)-yl)acetamido)-3-phenylpropanamide], the “Inhibition at 2 μmol/L” value in the data set on HIV-1NL4-3 (2 μmol/L compound, HIV-1 in TZM-GFP cells) is listed as “exhibited inhibition”. Also, the half-life at 1 μmol/L in data set [1] was found to be 4.6 min; in data set [2] it was 12 min. In “Cytotoxicity assay”, this molecule displayed a CC50 at 72 h greater than 50 µM.

`CN(C(=O)[C@H](Cc1ccccc1)NC(=O)CNC(=O)c1ccccc1)c1ccccc1` [Compound 18, (S)-N-(2-((1-(Methyl(phenyl)amino)-1-oxo-3-phenylpropan-2-yl)amino)-2-oxoethyl)benzamide]: in the data set on HIV-1NL4-3, the inhibition at 2 µM turned out to be 15%. Besides, the inhibition at 20 µM in the data set on HIV-1NL4-3 amounted to 96%. Besides, the values for the half-life at 1 μmol/L in data set [1] and in data set [2] were 3.6 min and 15 min, respectively. In the data set “Cytotoxicity assay”, this molecule had a cytotoxic concentration (CC50) at 72 h greater than 50 µM.

As to `CN(C(=O)[C@H](Cc1ccccc1)NC(=O)CNC(=O)c1ccccc1)c1cccc(F)c1` [Compound 23, (S)-N-(2-((1-((3-Fluorophenyl)(methyl)amino)-1-oxo-3-phenylpropan-2-yl)amino)-2-oxoethyl)benzamide], in the data set on HIV-1NL4-3, the inhibition at 2 µM worked out at 3% and the inhibition at 20 µM was 94%. Besides, the half-life at 1 μmol/L in data set [1] turned out to be 3.6 min. The molecule also yielded a half-life at 1 μmol/L in data set [2] of 12 min. In “Cytotoxicity assay”, this molecule yielded a half-maximal cytotoxic concentration (CC50) at 72 h greater than 50 µM.
